Assay results published in article PMC6880868 (Cancer cell, 2019).
pIC50, pKd, pKi: −log10 of the molar value. Like-named read-outs stand apart in the source and are kept apart here.

Columns and labels:
[1] = target: T1, STAT3 (Homo sapiens, UniProt P40763); assay: Fluorescence polarization; type: binding
Outline: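 Competitive fluorescence polarisation assay. Recombinant STAT3 (25 nM) was premixed 5 min with 2.5 nM 5-FAM-labelled STAT3 SH2-domain ligand. The mix was added to serially diluted test compound and read after 1 hr at room temperature. Buffer: 50 mM NaCl, 10 mM HEPES pH 7.5, 1 mM EDTA, 0.01% Triton X-100, 2 mM DTT. IC50 came from nonlinear regression and was converted to Ki.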
Target sequence in this assay (P40763 127-688): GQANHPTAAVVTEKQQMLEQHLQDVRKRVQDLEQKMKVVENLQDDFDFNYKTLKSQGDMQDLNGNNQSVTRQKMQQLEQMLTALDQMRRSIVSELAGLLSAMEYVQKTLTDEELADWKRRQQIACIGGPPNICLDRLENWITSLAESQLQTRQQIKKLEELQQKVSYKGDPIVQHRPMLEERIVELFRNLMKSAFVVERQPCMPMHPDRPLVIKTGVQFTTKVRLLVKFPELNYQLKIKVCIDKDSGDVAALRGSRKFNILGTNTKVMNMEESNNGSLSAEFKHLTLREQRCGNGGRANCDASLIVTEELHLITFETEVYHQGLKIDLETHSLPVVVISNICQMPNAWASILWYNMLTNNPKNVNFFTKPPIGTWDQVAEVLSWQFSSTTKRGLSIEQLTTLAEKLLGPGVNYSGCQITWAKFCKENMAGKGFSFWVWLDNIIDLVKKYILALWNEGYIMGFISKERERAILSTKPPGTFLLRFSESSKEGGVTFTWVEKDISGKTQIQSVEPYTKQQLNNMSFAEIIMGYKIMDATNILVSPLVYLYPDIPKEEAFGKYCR

[2] = tested on: transcriptional activity of STAT3; assay: STAT3-luciferase reporter assay; type: cell-based, human
[3] = target: T1, STAT3; assay: STAT3 protein degradation in human cells; type: cell-based; details: for effect on the levels of STAT3 protein: 10 μM, 3 hr MOLM-16 or 24 hr SU-DHL-1; for effect on SD-36-induced depletion of STAT3 protein: co-treatment with SD-36
Outline: (§1)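 Treated cells were lysed in cell lysis buffer, resolved by SDS-PAGE, transferred to PVDF and probed by immunoblotting.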
Target sequence in this assay (P40763 whole entry): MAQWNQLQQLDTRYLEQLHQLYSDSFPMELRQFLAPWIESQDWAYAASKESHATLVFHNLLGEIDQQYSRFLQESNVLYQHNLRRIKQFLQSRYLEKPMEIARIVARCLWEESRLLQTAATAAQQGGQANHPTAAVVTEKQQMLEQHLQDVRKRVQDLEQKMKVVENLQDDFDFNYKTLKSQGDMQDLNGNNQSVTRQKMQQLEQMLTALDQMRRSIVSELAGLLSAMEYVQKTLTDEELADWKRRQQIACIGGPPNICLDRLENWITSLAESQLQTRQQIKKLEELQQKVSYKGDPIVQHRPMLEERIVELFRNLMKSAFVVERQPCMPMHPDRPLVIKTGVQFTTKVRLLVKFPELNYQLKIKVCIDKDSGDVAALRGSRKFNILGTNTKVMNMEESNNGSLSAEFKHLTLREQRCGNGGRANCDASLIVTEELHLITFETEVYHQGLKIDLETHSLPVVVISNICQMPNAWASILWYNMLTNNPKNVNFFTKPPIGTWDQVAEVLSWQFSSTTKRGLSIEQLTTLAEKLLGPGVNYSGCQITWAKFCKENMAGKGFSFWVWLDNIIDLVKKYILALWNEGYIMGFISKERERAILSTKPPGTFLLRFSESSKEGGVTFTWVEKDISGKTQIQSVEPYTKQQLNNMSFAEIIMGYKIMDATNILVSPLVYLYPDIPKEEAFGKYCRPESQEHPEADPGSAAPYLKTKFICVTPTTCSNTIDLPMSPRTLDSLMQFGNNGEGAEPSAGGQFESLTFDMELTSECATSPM

[4] = target: T1, STAT3; assay: Bio-Layer Interferometry binding, STAT3
Outline: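 Recombinant human STAT3 was biotinylated and binding measured by Bio-Layer Interferometry for Kd. Selectivity was taken from Kd values against other STATs.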
Target sequence in this assay (P40763 127-688): as the sequence (P40763 127-688) above

[5] = target: STAT1 (Homo sapiens, UniProt P42224); assay: Bio-Layer Interferometry binding, STAT1
Sequence of STAT1 (P42224 132-713): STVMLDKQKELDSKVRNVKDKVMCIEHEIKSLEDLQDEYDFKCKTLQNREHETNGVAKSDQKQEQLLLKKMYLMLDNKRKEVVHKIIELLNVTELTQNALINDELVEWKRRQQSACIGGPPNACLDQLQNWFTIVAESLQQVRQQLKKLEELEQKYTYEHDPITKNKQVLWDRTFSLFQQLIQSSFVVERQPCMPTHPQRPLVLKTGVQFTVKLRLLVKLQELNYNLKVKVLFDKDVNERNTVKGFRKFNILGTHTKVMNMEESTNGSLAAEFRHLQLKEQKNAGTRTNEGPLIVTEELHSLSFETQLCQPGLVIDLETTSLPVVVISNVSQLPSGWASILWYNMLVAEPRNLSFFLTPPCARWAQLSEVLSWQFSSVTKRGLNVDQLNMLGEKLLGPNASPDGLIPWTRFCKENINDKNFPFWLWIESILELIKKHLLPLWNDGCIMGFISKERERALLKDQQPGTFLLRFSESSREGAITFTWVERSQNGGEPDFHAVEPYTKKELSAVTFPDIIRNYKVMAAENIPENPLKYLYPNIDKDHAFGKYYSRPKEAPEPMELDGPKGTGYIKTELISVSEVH
Outline: (§2)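 Purified recombinant human STAT proteins were biotinylated, then direct binding of the test compound was measured by Bio-Layer Interferometry to give Kd.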

[6] = target: STAT4 (Homo sapiens, UniProt Q14765); assay: Bio-Layer Interferometry binding, STAT4
Sequence of STAT4 (Q14765 133-705): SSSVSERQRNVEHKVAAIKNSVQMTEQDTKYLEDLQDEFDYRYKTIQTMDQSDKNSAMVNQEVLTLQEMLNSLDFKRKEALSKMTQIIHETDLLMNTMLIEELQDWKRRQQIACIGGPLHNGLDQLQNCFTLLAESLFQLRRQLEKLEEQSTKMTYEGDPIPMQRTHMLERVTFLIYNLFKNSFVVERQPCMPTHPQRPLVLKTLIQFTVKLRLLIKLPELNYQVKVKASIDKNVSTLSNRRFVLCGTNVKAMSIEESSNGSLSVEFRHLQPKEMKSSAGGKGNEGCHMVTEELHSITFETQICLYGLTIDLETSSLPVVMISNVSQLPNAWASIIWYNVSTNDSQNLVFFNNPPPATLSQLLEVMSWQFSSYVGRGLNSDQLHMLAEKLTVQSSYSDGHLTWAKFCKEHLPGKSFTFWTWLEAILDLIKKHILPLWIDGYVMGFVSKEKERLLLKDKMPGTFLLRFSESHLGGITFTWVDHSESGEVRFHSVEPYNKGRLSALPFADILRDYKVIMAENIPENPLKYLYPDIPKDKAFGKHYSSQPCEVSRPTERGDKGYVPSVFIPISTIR
Outline: as §2

[7] = tested on: ~5500 proteins quantified in each cell line; assay: Multiplexed quantitative proteomics in cell lines; type: cell-based, human; details: 10 μM, 2.5 hr, three cell lines, p≤0.05
Outline: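 Cells were exposed to test compound, then analysed by multiplexed quantitative proteomics. Significance was assessed by Student's t-test.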

[8] = target: monomeric and dimeric STAT3 protein (Homo sapiens, UniProt P40763); assay: Native electrophoresis and immunoblotting of STAT3 monomer/dimer; type: cell-based; details: MOLM-16, 5 hr
Sequence of monomeric and dimeric STAT3 protein (P40763 whole entry): as the sequence (P40763 whole entry) above

[9] = target: DNA binding activity of STAT3 (Homo sapiens, UniProt P40763); assay: STAT3 DNA binding activity assay on nuclear extracts; type: cell-based; details: 10 μM, 8 hr, MOLM-16 and SU-DHL-1
Sequence of DNA binding activity of STAT3 (P40763 whole entry): as above
Outline: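 Nuclear extraction: cells were swelled 15 min on ice in hypotonic HEPES pH 7.9/10 mM KCl buffer with DTT and phosphatase/protease inhibitors. NP-40 was added (0.5% final), and nuclei were extracted 15 min at 4°C in 0.4 M NaCl HEPES buffer, then cleared at 5,000 × g. ELISA: 5 μg extract was bound 1 hr at room temperature in TransAM STAT ELISA wells. Wells then received STAT antibody (1:1000, 1 hr), HRP secondary (1 hr) and colour development.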

[10] = tested on: MOLM-16; assay: 4-day CellTiter Glo cell viability assay, MOLM-16; type: cell-based; details: Homo sapiens, MOLM16, 96 h, read-out: IC50, growth inhibition
[11] = tested on: leukemia and lymphoma cell lines; assay: 4-day CellTiter Glo cell viability assay, leukemia and lymphoma cell line panel; type: cell-based, human
[12] = tested on: c-Myc; STAT3 Y705 phosphorylation; assay: Immunoblotting of c-Myc and pSTAT3; type: cell-based, human; details: concentrations as high as 10 μM
Outline: as §1

[13] = target: T1, STAT3; assay: Pharmacodynamics: STAT3 protein in xenograft tumors; type: in vivo, NOD/SCID mice bearing human xenograft tumors; details: 100 mg/kg i.v.
Target sequence in this assay (P40763 whole entry): as above

[14] = tested on: MOLM-16 tumors; assay: MOLM-16 xenograft efficacy; type: in vivo, NOD/SCID female mice; details: 100 mg/kg twice weekly for 4 weeks
Outline: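 NOD/SCID female mice were injected subcutaneously in 5 mg/ml Matrigel with MOLM-16 (3 × 10^6), SU-DHL-1 (1 × 10^7) or SUP-M2 (1 × 10^7) cells. At about 150 mm3, mice were size-matched and randomised. Test compound or vehicle (10% PEG400 + 90% PBS) was given on the indicated schedules. Tumours were measured 2–3 times weekly, with volume = length×width²/2. TGI was calculated from group medians.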

[15] = tested on: MOLM-16 cells; assay: RNA-seq analysis, MOLM-16; type: cell-based, human; details: MOLM-16, 24 hr
[16] = tested on: SU-DHL-1; assay: RNA-seq analysis, SU-DHL-1; type: cell-based, human; details: SU-DHL-1, 24 hr
[17] = tested on: MOLM-16 and SU-DHL-1 cell lines; assay: Cell cycle analysis by flow cytometry; type: cell-based, human; details: 1 μM, 48 hr
Outline: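 After treatment, cells were washed twice in cold PBS and fixed overnight in 50% ethanol. They were stained 1 hr at 4°C with PI (50 μg/ml) plus DNase-free RNase A (0.2 μg/ml), then analysed by flow cytometry.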

[18] = Homo sapiens, MOLM16, 24 h, read-out: IC50, transcriptional activity of STAT3
[19] = Homo sapiens, read-out: IC50, inhibition of transcriptional activity of STAT3

`NC(=O)CC[C@H](NC(=O)[C@@H]1CCC2CCCC[C@H](NC(=O)c3cc4cc(C(F)(F)P(=O)(O)O)ccc4[nH]3)C(=O)N21)C(=O)NCc1ccccc1` (stereo partly drawn) [compound 3, (2-((3S,6S)-3-((S)-5-Amino-1-(benzylamino)-1,5-dioxopentan-2-ylcarbamoyl)-5-oxodecahydropyrrolo[1,2-a]azocin-6-ylcarbamoyl)-1H-indol-5-yl)difluoromethylphosphonic acid] was tested. Which pKi [1] did it give?
The pKi was 8.15.

What about the “binding potency relative to compound 2” value ([1]; Ki ratio) of the same molecule?
Its value is 5 times.

How did the pKi [1] turn out when `CC(=O)N1CC[C@H]2CC[C@@H](C(=O)N[C@@H](CCC(N)=O)C(=O)NC(c3ccccc3)c3ccccc3)N2C(=O)[C@@H](NC(=O)c2cc3cc(C(F)(F)P(=O)(O)O)ccc3[nH]2)C1` [SI-109, ((2-(((5S,8S,10aR)-3-acetyl-8-(((S)-5-amino-1-(benzhydrylamino)-1,5-dioxopentan-2-yl)carbamoyl)-6-oxodecahydropyrrolo[1,2-a][1,5]diazocin-5-yl)carbamoyl)-1H-indol-5-yl)difluoromethyl)phosphonic acid] was run?
The pKi was 8.05.

What about the pIC50 [2, 18] of the same molecule?
Its pIC50 is ~5.00.

What about the pIC50 [2, 19] of the same molecule?
The pIC50 was ~5.52.

What about the “effect on the levels of STAT3 protein” value [3] of the same molecule?
Its value is “no significant effect”.

What about the pKd [4] of the same molecule?
The pKd was ~7.30.

What about the “binding selectivity for STAT3 over STAT1 and STAT4” value ([4]; BLI Kd) of the same molecule?
The value was ~ 20 fold.

And the pKd [5]?
Its pKd is 5.70 to 6.00.

What about the pKd [6] of the same molecule?
The pKd was 5.70 to 6.00.

What about the proteome-wide selectivity [7] of the same molecule?
The proteome-wide selectivity was “no measurable effect”.

And the “concentration diminishing STAT3 dimers” value [8]?
The value was ~ 10 μM.

What about the “DNA binding activity of STAT3” value [9] of the same molecule?
Its value is “only modestly reduces”.

And the pIC50 [10]?
The pIC50 was ~5.52.

What about the “cell lines with moderate growth-inhibitory activity” value ([11]; 18 leukemia and lymphoma cell lines) of the same molecule?
Its value is 1 of these 18.

What about the “growth-inhibitory activity in a large number of human cancer cell lines” value ([11]; initial testing) of the same molecule?
The value was “no appreciable growth-inhibitory activity”.

What about the “inhibition of STAT3 Y705 phosphorylation and suppression of c-Myc expression” value [12] of the same molecule?
Its value is “ineffective”.

And the “effect on protein levels of STAT3 in MOLM-16 tumors” value [13]?
Its value is “no significant effect”.

And the “effect on the growth of MOLM-16 tumors” value [14]?
The value was “no effect”.

What does the source list for `Nc1cccc2c1CN(C1CCC(=O)NC1=O)C2=O` (centres unmarked) [lenalidomide, reference compound]?
effect on STAT3 transcriptional activity ([2]; MOLM-16 STAT3 reporter, 24 hr): no significant effect; effect on SD-36-induced depletion of STAT3 protein [3]: blocked; pIC50 [10]: ~5.40; pIC50 ([11]; Homo sapiens, read-out: IC50, proliferation): < 5.00

`CN1C(=O)CCC(N2Cc3c(C#CCCCCCC(=O)N4CC[C@H]5CC[C@@H](C(=O)N[C@@H](CCC(N)=O)C(=O)NC(c6ccccc6)c6ccccc6)N5C(=O)[C@@H](NC(=O)c5cc6cc(C(F)(F)P(=O)(O)O)ccc6[nH]5)C4)cccc3C2=O)C1=O` (stereo partly drawn) [SD-36Me, ((2-(((5S,8S,10aR)-8-(((S)-5-amino-1-(benzhydrylamino)-1,5-dioxopentan-2-yl)carbamoyl)-3-(8-(2-(1-methyl-2,6-dioxopipehdin-3-yl)-1-oxoisoindolin-4-yl)oct-7-ynoyl)-6-oxodecahydropyrrolo[1,2-a][1,5]diazocin-5-yl)carbamoyl)-1H-indol-5-yl)difluoromethyl)phosphonic acid] was tested. Which pIC50 ([2]; read-out: IC50, transcriptional activity of STAT3, MOLM-16 STAT3-dependent luciferase reporter cell line, 24 hr) did it give?
The pIC50 was ~5.00.

And the “effect on the levels of STAT3 protein” value [3]?
Its value is “no significant effect”.

And the “concentration diminishing STAT3 dimers” value [8]?
The value was ~ 10 μM.

And the “genes up- or down-regulated ≥2-fold (p≤0.05), total” value [15]?
The value was 13 genes.

What about the “genes differentially regulated (≥2-fold, p≤0.05)” value [16] of the same molecule?
The value was 28 genes.

What about the cell cycle effect [17] of the same molecule?
The cell cycle effect was “modest G1 arrest”.

And the “effect on protein levels of STAT3 in MOLM-16 tumors” value [13]?
Its value is “no significant effect”.

With `NS(=O)(=O)OC[C@@H]1C[C@@H](n2ccc3c(N[C@H]4CCc5ccccc54)ncnc32)C[C@@H]1O` [MLN4924, reference compound] as the molecule, how does the “effect on SD-36-induced depletion of STAT3 protein” value (“effect on SD-36-induced depletion” below) [3] read?
Its value is “blocked”.

`NC(=O)CC[C@H](NC(=O)[C@@H]1CCC2CCCC[C@H](NC(=O)c3cc4cc(OP(=O)(O)O)ccc4[nH]3)C(=O)N21)C(=O)NCc1ccccc1` (stereo partly drawn) [compound 2, 2-((3S,6S)-3-((S)-5-Amino-1-(benzylamino)-1,5-dioxopentan-2-ylcarbamoyl)-5-oxodecahydropyrrolo[1,2-a]azocin-6-ylcarbamoyl)-1H-indol-5-yl dihydrogen phosphate] was tested. Which pKi [1] did it give?
The pKi was 7.41.

What about the “suppressing STAT3 activity in cells” value ([2]; cells) of the same molecule?
The value was “ineffective”.

`CN1CC[C@H]2CC[C@@H](C(=O)N[C@@H](CCC(N)=O)C(=O)NCc3ccccc3)N2C(=O)[C@@H](NC(=O)c2cc3cc(C(F)(F)P(=O)(O)O)ccc3[nH]2)C1` [SI-108, ((2-(((5S,8S,10aR)-8-(((S)-5-amino-1-(benzylamino)-1,5-dioxopentan-2-yl)carbamoyl)-3-methyl-6-oxodecahydropyrrolo[1,2-a][1,5]diazocin-5-yl)carbamoyl)-1H-indol-5-yl)difluoromethyl)phosphonic acid] was tested. Which pKi [1] did it give?
The pKi was 7.96.

What about the pIC50 [2, 18] of the same molecule?
The pIC50 was ~5.00.

And the pIC50 [2, 19]?
Its pIC50 is ~5.52.

And the “effect on SD-36-induced depletion” value [3]?
The value was “blocked”.

With `CC(C)C[C@H](NC(=O)[C@H](CCc1ccccc1)NC(=O)CN1CCOCC1)C(=O)N[C@@H](Cc1ccccc1)C(=O)N[C@@H](CC(C)C)C(=O)[C@@]1(C)CO1` [carfilzomib, reference compound] as the molecule, how does the “effect on SD-36-induced depletion” value [3] read?
Its value is “blocked”.
